{"source": "paper PMC3064895", "about": "(Cancer Chemotherapy and Pharmacology, 2010)", "key": {"[1]": {"test": "Supine blood pressure and heart rate", "format": "in vivo, patients with advanced cancer", "conditions": "for Mean (SD) maximal change from baseline in supine HR / Mean (SD) maximal change from baseline in supine diastolic BP / Mean (SD) maximal change from baseline in supine systolic BP: over 12-h period; for Mean increase from baseline in diastolic BP, individual patient / Mean increase from baseline in systolic BP, individual patient: patient with confirmed PR"}, "Efficacy: tumor response": {"test": "Efficacy: tumor response", "format": "in vivo, patients with advanced cancer", "method_in_brief": "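Adults with advanced cancer took the oral multitargeted kinase inhibitor at 400 mg bid, continuously, in 28-day cycles until progression or intolerance. Tumors were measured at screening and every 2 cycles and assessed locally by RECIST. Patients with ≥1 dose were included; patients were evaluable if radiologically re-evaluated or if they stopped for death or progression before re-evaluation. Descriptive statistics were used, with Kaplan–Meier for PFS.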"}, "[2]": {"test": "Left ventricular ejection fraction", "format": "in vivo, patients with advanced cancer", "conditions": "for Mean (SD) change from baseline in LVEF(%): sorafenib 400 mg bid"}, "[3]": {"conditions": "cited from earlier work; for Incidence of treatment-emergent cardiac ischemia/infarction AEs: final safety analysis"}, "[4]": {"conditions": "Day 1 of cycle 2, listed as Sorafenib"}, "[5]": {"conditions": "retrospective analysis of 18 studies of sorafenib monotherapy"}}, "note": "“And” between values parts separate entries of the source, which are not always exact repeats. Equal entries are not always repeated. Where two headings read alike, the source gives them in different places."}
{"smiles": "CNC(=O)c1cc(Oc2ccc(NC(=O)Nc3ccc(Cl)c(C(F)(F)F)c3)cc2)ccn1", "note": "[sorafenib]", "values": [{"measurement": "Mean (SD) change from baseline in supine HR", "setting": "[1]; 2 h post-dose, Day 1 of cycle 2", "result": "−5.4 (9.2) bpm"}, {"measurement": "Mean (SD) change from baseline in supine HR", "setting": "[1]; 2 h post-dose, Day 1 of cycle 5", "result": "−0.03 (7.1) bpm"}, {"measurement": "Mean (SD) change from baseline in supine HR", "setting": "[1]; 4 h post-dose, Day 1 of cycle 2", "result": "−4.0 (8.8) bpm"}, {"measurement": "Mean (SD) change from baseline in supine HR", "setting": "[1]; 4 h post-dose, Day 1 of cycle 5", "result": "0.1 (9.2) bpm"}, {"measurement": "Mean (SD) change from baseline in supine HR", "setting": "[1]; 6 h post-dose, Day 1 of cycle 2", "result": "−6.0", "unit": "bpm"}, {"measurement": "Mean (SD) change from baseline in supine HR", "setting": "[1]; 6 h post-dose, Day 1 of cycle 2, listed as Sorafenib", "result": "−6.0 (8.9) bpm"}, {"measurement": "Mean (SD) change from baseline in supine HR", "setting": "[1]; 6 h post-dose, Day 1 of cycle 5", "result": "0 (8.7) bpm"}, {"measurement": "Mean (SD) change from baseline in supine HR", "setting": "[1]; 8 h post-dose, Day 1 of cycle 2", "result": "−4.2 (11.3) bpm"}, {"measurement": "Mean (SD) change from baseline in supine HR", "setting": "[1]; 8 h post-dose, Day 1 of cycle 5", "result": "0.7 (8.6) bpm"}, {"measurement": "Mean (SD) change from baseline in supine HR", "setting": "[1]; 12 h post-dose, Day 1 of cycle 2", "result": "−5.8 (13.3) bpm"}, {"measurement": "Mean (SD) change from baseline in supine HR", "setting": "[1]; 12 h post-dose, Day 1 of cycle 5", "result": "1.6 (10.0) bpm"}, {"measurement": "Patients with BP ≥150/90 mm Hg at t max", "setting": "[1]; Day 1 of cycle 5, sorafenib 400 mg bid", "result": "2 n (%)"}, {"measurement": "Mean (SD) change from baseline in supine HR", "setting": "[1]; Pre-dose, Day 1 of cycle 2", "result": "−4.4 (8.1) bpm"}, {"measurement": "Mean (SD) change from baseline in supine HR", "setting": "[1]; Pre-dose, Day 1 of cycle 5", "result": "−2.9 (10.0) bpm"}, {"measurement": "Patients who exceeded 150/90 mm Hg (both systolic and diastolic)", "setting": "[1]; after 1 cycle", "result": "Four"}, {"measurement": "Patients who exceeded a systolic reading of 150 mm Hg only", "setting": "[1]; after 1 cycle", "result": 4, "unit": "patients"}, {"measurement": "Patients with a diastolic reading surpassing 90 mm Hg only", "setting": "[1]; after 1 cycle", "result": 2, "unit": "patients"}, {"measurement": "Patients who had become hypertensive", "setting": "[1]; after 1 cycle (6% at baseline)", "result": "Thirty-two"}, {"measurement": "Increase in both systolic and diastolic BP at t max", "setting": "[1]; after both 1 and 4 cycles", "result": "11–12 mm Hg"}, {"measurement": "Patients hypertensive", "setting": "[1]; at cycle 4", "result": 13, "unit": "%"}, {"measurement": "Mean (SD) change from baseline in supine HR", "setting": "[1]; at t max, Day 1 of cycle 2", "result": "−6.6", "unit": "bpm"}, {"measurement": "Mean (SD) change from baseline in supine HR", "setting": "[1]; at t max, Day 1 of cycle 2, listed as Sorafenib", "result": "−6.6 (10.6) bpm"}, {"measurement": "Mean (SD) change from baseline in supine HR", "setting": "[1]; at t max, Day 1 of cycle 5", "result": "−3.3", "unit": "bpm"}, {"measurement": "Mean (SD) change from baseline in supine HR", "setting": "[1]; at t max, Day 1 of cycle 5, listed as Sorafenib", "result": "−3.3 (7.3) bpm"}, {"measurement": "Patients who started receiving antihypertensive medications during treatment", "setting": "[1]; during treatment with sorafenib", "result": "Three"}, {"measurement": "Mean (SD) maximal change from baseline in supine HR", "setting": "[1]; Day 1 of cycle 2", "result": "2.9 (±8.2) bpm"}, {"measurement": "Mean (SD) maximal change from baseline in supine diastolic BP", "setting": "[1]; Day 1 of cycle 2", "result": "19.8 (±9.0) mm Hg"}, {"measurement": "Mean (SD) maximal change from baseline in supine systolic BP", "setting": "[1]; Day 1 of cycle 2", "result": "27.7 (±18.5) mm Hg"}, {"measurement": "Mean (SD) maximal change from baseline in supine HR", "setting": "[1]; [4]", "result": "2.9 (8.2) bpm"}, {"measurement": "Mean (SD) maximal change from baseline in supine diastolic BP", "setting": "[1]; [4]", "result": "19.8 (9.0) mm Hg"}, {"measurement": "Mean (SD) maximal change from baseline in supine systolic BP", "setting": "[1]; [4]", "result": "27.7 (18.5) mm Hg"}, {"measurement": "Mean (SD) maximal change from baseline in supine HR", "setting": "[1]; Day 1 of cycle 5", "result": "8.3 (±6.8) bpm"}, {"measurement": "Mean (SD) maximal change from baseline in supine diastolic BP", "setting": "[1]; Day 1 of cycle 5", "result": "22.0 (11.2) mm Hg"}, {"measurement": "Mean (SD) maximal change from baseline in supine systolic BP", "setting": "[1]; Day 1 of cycle 5", "result": "24.8 (14.4) mm Hg"}, {"measurement": "Mean (SD) maximal change from baseline in supine HR", "setting": "[1]; Day 1 of cycle 5, listed as Sorafenib", "result": "8.3 (6.8) bpm"}, {"measurement": "Mean increase from baseline in diastolic BP, individual patient", "setting": "[1]; after 1 cycle", "result": 31.0, "unit": "mm Hg"}, {"measurement": "Mean increase from baseline in systolic BP, individual patient", "setting": "[1]; after 1 cycle", "result": 44.5, "unit": "mm Hg"}, {"measurement": "Mean increase from baseline in diastolic BP, individual patient", "setting": "[1]; after 4 cycles", "result": 40.8, "unit": "mm Hg"}, {"measurement": "Mean increase from baseline in systolic BP, individual patient", "setting": "[1]; after 4 cycles", "result": 29.3, "unit": "mm Hg"}, {"measurement": "PD as best response", "setting": "Efficacy: tumor response; 48 patients evaluable for tumor response, RECIST", "result": 27, "unit": "%"}, {"measurement": "Patients alive (censored) at time of analysis", "setting": "Efficacy: tumor response; ITT population (n = 53)", "result": 87, "unit": "%"}, {"measurement": "Patients who had died by the time of analysis", "setting": "Efficacy: tumor response; ITT population (n = 53)", "result": 13, "unit": "%"}, {"measurement": "Median PFS", "setting": "Efficacy: tumor response; ITT population (n = 53), 95% CI 2.8–6.4 months", "result": 4.1, "unit": "months"}, {"measurement": "Median overall survival", "setting": "Efficacy: tumor response; ITT population (n = 53), censored data", "result": "not estimable"}, {"measurement": "LVEF measurement, individual patient", "setting": "[2]; RCC patient with diabetes (baseline 67%), Day 1 of cycle 3, MUGA scan", "result": 42.2, "unit": "%"}, {"measurement": "LVEF measurement, individual patient", "setting": "[2]; RCC patient with diabetes (baseline 67%), repeat MUGA scan (+16 days)", "result": 50, "unit": "%"}, {"measurement": "Mean (SD) change from baseline in LVEF(%)", "setting": "[2]; primary analysis population, Day 1 of cycle 3 (after 2 cycles)", "result": "−0.8 (±8.6) LVEF(%) and −0.8 LVEF(%)"}, {"measurement": "Mean (SD) change from baseline in LVEF(%)", "setting": "[2]; primary analysis population, Day 1 of cycle 3 (after 2 cycles), listed as Sorafenib", "result": "−0.8 (8.6) LVEF(%)"}, {"measurement": "Mean (SD) change from baseline in LVEF(%)", "setting": "[2]; primary analysis population, Day 1 of cycle 5 (after 4 cycles)", "result": "−1.2 (±7.8) LVEF(%) and −1.2 LVEF(%)"}, {"measurement": "Mean (SD) change from baseline in LVEF(%)", "setting": "[2]; primary analysis population, Day 1 of cycle 5 (after 4 cycles), listed as Sorafenib", "result": "−1.2 (7.8) LVEF(%)"}, {"measurement": "Patients with decrease from baseline of ≥10 LVEF(%)", "setting": "[2]; primary group, after 2 cycles", "result": "12.9% and 13%"}, {"measurement": "Patients with decrease from baseline of ≥10 LVEF(%)", "setting": "[2]; primary group, after 4 cycles", "result": 4, "unit": "%"}, {"measurement": "Mean decline in LVEF(%)", "setting": "[2]; primary patient group (n = 24), after 4 cycles", "result": "1.2 LVEF(%)"}, {"measurement": "Mean (SD) change from baseline in LVEF(%)", "setting": "[2]; secondary analysis population, Day 1 of cycle 3 (after 2 cycles)", "result": "−1.0 (8.5) LVEF(%)"}, {"measurement": "Mean (SD) change from baseline in LVEF(%)", "setting": "[2]; secondary analysis population, Day 1 of cycle 5 (after 4 cycles)", "result": "−1.4 (9.4) LVEF(%)"}, {"measurement": "Patients with decrease from baseline of ≥10 LVEF(%)", "setting": "[2]; secondary group, after 2 cycles", "result": 12.0, "unit": "%"}, {"measurement": "Patients with decrease from baseline of ≥10 LVEF(%)", "setting": "[2]; secondary group, after 4 cycles", "result": 7.1, "unit": "%"}, {"measurement": "Mean decline in LVEF(%)", "setting": "[2]; secondary patient group (n = 14), after 4 cycles", "result": "1.4 LVEF(%)"}, {"measurement": "Mean decline in LVEF(%)", "setting": "[2]; secondary patient group (n = 25), after 2 cycles", "result": "1.0 LVEF(%)"}, {"measurement": "Largest individual decrease in ejection fraction", "setting": "[2]; single patient without clinical signs of CHF", "result": "−24.8 LVEF[%]"}, {"measurement": "LVEF measurement, individual patient", "setting": "[2]; thymic cancer patient (baseline 72%), repeat ECHO scan (+3 days)", "result": "60–65%"}, {"measurement": "Patients reporting cardiac ischemia/infarction AEs", "setting": "[3]; RCC phase III, patients who crossed over from placebo to sorafenib", "result": 1.4, "unit": "%"}, {"measurement": "Incidence of treatment-emergent cardiac ischemia/infarction AEs", "setting": "[3]; randomized phase III HCC study, placebo […]", "result": 2.7, "unit": "%"}, {"measurement": "Incidence of treatment-emergent cardiac ischemia/infarction AEs", "setting": "[3]; randomized phase III RCC study, placebo 0.4%", "result": 2.9, "unit": "%"}, {"measurement": "Overall rate of CHF", "setting": "[3]; [5]", "result": 1.6, "unit": "%"}, {"measurement": "Overall rate of MI", "setting": "[3]; [5]", "result": 1.5, "unit": "%"}, {"measurement": "Treatment-emergent hypertension", "setting": "[3]; [5]", "result": 18.6, "unit": "%"}]}
